In ChEMBL document CHEMBL1145926, “Polyamine-iron chelator conjugate” (J Med Chem, 2003):

What was measured:
L1210 [1] = assay: Compound was determined for spermidine (SPD) level in L1210 cells after treatment at a concentration of 100 uM and expressed as percent compound found in untreated controls.; format: functional, Mus musculus
L1210 [2] = assay: Compound was tested for the growth inhibition of L1210 cell at a duration of 48 h; format: functional, cell-based; details: Mus musculus, L1210, 48 h
[3] = molecular target: Diamine acetyltransferase 1 (Mus musculus) (UniProt P48026); assay: Compound was tested for the enzyme activity against Spermidine/spermine N1-acetyl transferase (SSAT) in L1210 cells and expressed as percent compound found in untreated controls.; format: cell-based
Chain of Diamine acetyltransferase 1 (Mus musculus) (P48026 whole entry): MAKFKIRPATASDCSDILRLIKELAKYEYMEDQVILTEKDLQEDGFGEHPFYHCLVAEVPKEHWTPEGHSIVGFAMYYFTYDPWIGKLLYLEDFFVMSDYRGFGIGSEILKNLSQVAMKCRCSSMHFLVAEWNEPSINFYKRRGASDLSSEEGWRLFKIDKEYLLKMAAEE
Procedure, shortened: (§1)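 L1210 cells were treated for 48 h at 10 µM, or at 0.2 µM for the conjugate. SSAT activity was measured as [14C]N1-acetylspermidine formed from spermidine and [14C]acetyl-CoA, expressed as percent of untreated control. The positive control was 2 µM DENSPM. Results are the mean of at least three experiments.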

L1210 [4] = assay: Compound was determined for spermine (SPM) level in L1210 cells after treatment at a concentration of 100 uM and expressed as percent compound found in untreated controls.; format: functional, Mus musculus
[5] = Compound was tested for the inhibition of spermidine transporter by using [3H]SPD transport in L1210 cell; format: functional, cell-based, Mus musculus
Procedure, shortened: (§2)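 L1210 cell suspensions were incubated in culture medium with [3H]spermidine, either alone or with graduated concentrations of competitor. Cells were pelleted, washed, digested, neutralized and scintillation-counted. Ki was derived from Lineweaver–Burk plots assuming competitive inhibition against spermidine, as the mean of two to three experiments.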

[6] = molecular target: T1, Ornithine decarboxylase (Mus musculus) (UniProt P00860); assay: Compound was tested for the enzyme activity against ornithine decarboxylase (ODC) in L1210 cells and expressed as percent compound found in untreated controls.; format: cell-based
T1 sequence (whole entry): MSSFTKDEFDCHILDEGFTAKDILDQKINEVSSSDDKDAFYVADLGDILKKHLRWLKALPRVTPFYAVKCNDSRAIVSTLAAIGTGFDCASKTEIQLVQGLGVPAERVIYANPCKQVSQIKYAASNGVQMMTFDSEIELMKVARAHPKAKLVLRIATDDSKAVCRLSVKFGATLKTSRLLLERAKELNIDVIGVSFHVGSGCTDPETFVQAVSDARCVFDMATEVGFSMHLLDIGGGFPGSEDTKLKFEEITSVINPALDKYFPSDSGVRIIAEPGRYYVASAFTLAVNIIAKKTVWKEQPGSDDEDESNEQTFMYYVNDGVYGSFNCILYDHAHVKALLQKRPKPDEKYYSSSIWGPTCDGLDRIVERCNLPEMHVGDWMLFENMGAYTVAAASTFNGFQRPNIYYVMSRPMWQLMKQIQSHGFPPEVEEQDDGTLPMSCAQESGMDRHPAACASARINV
Procedure, shortened: (§3)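 L1210 cells were treated at 1 µM for 4 h. ODC activity was measured as 14CO2 released from [14C]carboxyl-labeled L-ornithine and expressed as percent of untreated control. Controls were untreated cells and 1 µM DEHSPM-treated cells. Results are the mean of at least three experiments.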

[7] = molecular target: T2, S-adenosylmethionine decarboxylase proenzyme 1 (Mus musculus) (UniProt P0DMN7); assay: Compound was tested for the enzyme activity against S-Adenosyl-methionine decarboxylase in L1210 cells and expressed as percent compound found in untreated controls.; format: cell-based
T2 sequence (whole entry): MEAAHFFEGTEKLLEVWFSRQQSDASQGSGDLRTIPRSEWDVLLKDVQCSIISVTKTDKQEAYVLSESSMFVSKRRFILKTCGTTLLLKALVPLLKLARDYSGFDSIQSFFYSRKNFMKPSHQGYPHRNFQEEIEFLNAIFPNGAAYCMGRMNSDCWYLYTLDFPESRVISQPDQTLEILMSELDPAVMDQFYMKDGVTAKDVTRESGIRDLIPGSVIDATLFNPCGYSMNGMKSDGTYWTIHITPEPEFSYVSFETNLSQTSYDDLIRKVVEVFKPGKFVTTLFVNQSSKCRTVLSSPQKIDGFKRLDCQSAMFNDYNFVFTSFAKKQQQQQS
Procedure, shortened: as §3, with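 “for 6” for “for 4”, “h. AdoMetDC” for “h. ODC”, “[14C]carboxyl-labeled S-adenosyl-L-methionine” for “[14C]carboxyl-labeled L-ornithine”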

L1210 [8] = assay: Compound was determined for putrescine (PUT) level in L1210 cells after treatment at a concentration of 100 uM and expressed as percent compound found in untreated controls.; format: functional, Mus musculus
L1210 [9] = assay: Compound was determined for putrescine (PUT) level in L1210 cells after treatment at a concentration of 50 uM and expressed as percent compound found in untreated controls.; format: functional, Mus musculus
Procedure, shortened: (§4)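 Murine L1210 leukaemia cells, kept in log-phase suspension in RPMI-1640 with 10% FBS, 1 mM glutamine and 1 mM aminoguanidine at 37 °C, 5% CO2, were treated at 50 μM for 48 h. Cells were washed three times in ice-cold incomplete medium, extracted with 0.6 N perchloric acid and freeze-fractured. Putrescine, spermidine and spermine were then measured by HPLC and expressed as percent of untreated control.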

L1210 [10] = assay: Compound was determined for spermidine (SPD) level in L1210 cells after treatment at a concentration of 50 uM and expressed as percent compound found in untreated controls.; format: functional, Mus musculus; procedure, shortened: as §4
L1210 [11] = assay: Compound was determined for spermine (SPM) level in L1210 cells after treatment at a concentration of 50 uM and expressed as percent compound found in untreated controls.; format: functional, Mus musculus; procedure, shortened: as §4
[12] = Compound was tested for the inhibition of spermidine transporter by using [3H]SPD transport in murine L1210 cell; format: functional, cell-based, Mus musculus; procedure, shortened: as §2
[13] = molecular target: T1, Ornithine decarboxylase (Mus musculus); assay: Compound was tested for the enzyme activity against ornithine decarboxylase (ODC) in murine L1210 cells and expressed as percent compound found in untreated controls.; format: cell-based; procedure, shortened: as §3
L1210 [14] = assay: Compound was determined for putrescine (PUT) level in murine L1210 cells after treatment at a concentration of 100 uM and expressed as percent compound found in untreated controls.; format: functional, Mus musculus
[15] = molecular target: Diamine acetyltransferase 1 (Mus musculus) (UniProt P48026); assay: Compound was tested for the enzyme activity against Spermidine/spermine N1-acetyl transferase (SSAT) in murine L1210 cells and expressed as percent compound found in untreated controls.; format: cell-based; procedure, shortened: as §1
L1210 [16] = assay: Compound was tested for the growth inhibition of murine L1210 cell at a duration of 48 h; format: functional, cell-based; details: Mus musculus, L1210, 48 h
Procedure, shortened: (§5)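 Log-phase suspension cultures of murine L1210 cells (0.5–1.0 × 10^5 cells/mL) were grown in RPMI-1640 with 10% FBS and 1 mM aminoguanidine at 37 °C and 5% CO2. Cells were treated, reseeded and counted to give percent of control growth. IC50 is the concentration reducing growth to 50% of control after 48 or 96 h, as the mean of at least two experiments.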

L1210 [17] = assay: Compound was determined for spermine (SPM) level in murine L1210 cells after treatment at a concentration of 100 uM and expressed as percent compound found in untreated controls.; format: functional, Mus musculus
[18] = molecular target: T2, S-adenosylmethionine decarboxylase proenzyme 1 (Mus musculus); assay: Compound was tested for the enzyme activity against S-Adenosyl-methionine decarboxylase in murine L1210 cells and expressed as percent compound found in untreated controls.; format: cell-based
Procedure, shortened: as §3, with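 “for 6” for “for 4”, “h. AdoMetDC” for “h. ODC”, “[14C]carboxyl-labeled S-adenosyl-L-methionine” for “[14C]carboxyl-labeled L-ornithine”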

L1210 [19] = assay: Compound was tested for the growth inhibition of murine L1210 cell at a duration of 96 h; format: functional, cell-based; details: Mus musculus, L1210, 96 h; procedure, shortened: as §5
L1210 [20] = assay: Compound was determined for putrescine (PUT) level in L1210 cells after treatment at a concentration of 0.2 uM and expressed as percent compound found in untreated controls.; format: functional, Mus musculus
Procedure, shortened: (§6)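 L1210 cells in RPMI-1640 with 10% FBS, HEPES-MOPS, 1 mM glutamine and 1 mM aminoguanidine were exposed to 0.2 µM during log growth for 48 h. Cells were washed three times in ice-cold incomplete medium, extracted with 0.6 N perchloric acid and freeze-fractured three times. Putrescine, spermidine and spermine were measured by HPLC and expressed as percent of untreated control.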

L1210 [21] = assay: Compound was determined for spermine (SPM) level in L1210 cells after treatment at a concentration of 0.2 uM and expressed as percent compound found in untreated controls.; format: functional, Mus musculus; procedure, shortened: as §6
L1210 [22] = assay: Compound was determined for spermidine (SPD) level in L1210 cells after treatment at a concentration of 0.2 uM and expressed as percent compound found in untreated controls.; format: functional, Mus musculus; procedure, shortened: as §6
L1210 [23] = assay: Compound was tested for the growth inhibition of L1210 cell at a duration of 96 h; format: functional, cell-based; details: Mus musculus, L1210, 96 h

Question: For `CCCNCCCCNCCCN`, which Activity (L1210 [1]) is on record?
Answer: Its Activity is 33%.

Question: What about the IC50 (L1210 [2]) of the same compound?
Answer: The IC50 was > 100 µM.

Question: And the Activity [3]?
Answer: Its Activity is 500%.

Question: And the Activity (L1210 [4])?
Answer: The Activity was 103%.

Question: And the Ki [5]?
Answer: The Ki was 8.5 µM.

Question: What about the Activity [6] of the same compound?
Answer: Its Activity is 14%.

Question: What about the Activity [7] of the same compound?
Answer: The Activity was 64%.

Question: And the Activity (L1210 [8])?
Answer: The Activity was 0%.

Question: Which results are given for `Cc1c(O)c(=O)ccn1C` [DEFERIPRONE]?
Answer: Activity (L1210 [9]): 104%; Activity (L1210 [10]): 117%; Activity [3]: 108%; Ki [5]: > 500 µM; Activity [6]: 114%; Activity [7]: 120%; Activity (L1210 [11]): 127%

Question: Which Ki [12] does the source give for `CC(=O)NCCCNCCCCNCCCN` here?
Answer: Its Ki is 10 µM.

Question: What about the Activity (L1210 [1]) of the same compound?
Answer: Its Activity is 71%.

Question: And the Activity [13]?
Answer: Its Activity is 25%.

Question: What about the Activity (L1210 [14]) of the same compound?
Answer: Its Activity is 24%.

Question: What about the Activity [15] of the same compound?
Answer: Its Activity is 180%.

Question: What about the IC50 (L1210 [16]) of the same compound?
Answer: The IC50 was > 100 µM.

Question: And the Activity (L1210 [17])?
Answer: Its Activity is 111%.

Question: And the Activity [18]?
Answer: Its Activity is 86%.

Question: And the IC50 (L1210 [19])?
Answer: Its IC50 is > 100 µM.

Question: For `CCNCCCNCCCCNCCCN`, which Activity [3] is on record?
Answer: Its Activity is 150%.

Question: With `Cc1c(O)c(=O)ccn1CCCNCCCCNCCCN` as the compound, how does the Activity (L1210 [20]) read?
Answer: Its Activity is 33%.

Question: And the Activity (L1210 [21])?
Answer: Its Activity is 139%.

Question: What about the Activity (L1210 [22]) of the same compound?
Answer: The Activity was 64%.

Question: What about the Activity [3] of the same compound?
Answer: The Activity was 275%.

Question: And the Ki [5]?
Answer: Its Ki is 3.7 µM.

Question: What about the Activity [6] of the same compound?
Answer: Its Activity is 20%.

Question: And the IC50 (L1210 [23])?
Answer: Its IC50 is 0.2 µM.

Question: What about the Activity [7] of the same compound?
Answer: The Activity was 77%.
